Values after ≈ are worked out from the molar mass of the structure shown. Active and inactive are the calls of the source. The rule behind the calls is not given here.
Legend:
[1] = system: Candida albicans; test: Antimicrobial activity against Candida albicans FH1 at planktonic cell density of 10^3 cells/ml after 48 hrs by XTT assay; format: functional; settings: FH1, 48 h
How it was run: (§1)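 YNB-grown yeast (50 mM glucose, room temperature, shaken, to ~2 x 10^8 cells/ml) washed into MOPS-buffered RPMI 1640 with L-glutamine and set to the stated density. Exposed to twofold serial drug dilutions (1,024 to 0.0313 µg/ml) at 37°C, 48 h (caspofungin 24 h), with drug-free controls. Read-out: XTT (0.5 g/liter) plus 1 µM menadione, formazan at 490 nm.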

[2] = system: Candida albicans; test: Antimicrobial activity against Candida albicans intact biofilms; format: functional
How it was run: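 Biofilm formed in polystyrene wells from 1 x 10^6 cells/ml, 48 h at 37°C in MOPS-buffered RPMI 1640, washed once. Intact biofilm exposed in the same well to twofold serial drug dilutions (1,024 to 0.0313 µg/ml) at 37°C for 48 h (caspofungin 24 h), with drug-free controls. Metabolic activity measured by XTT plus 1 µM menadione, absorbance at 490 nm.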

[3] = system: Candida albicans; test: Antimicrobial activity against Candida albicans GDH2346 at planktonic cell density of 10^3 cells/ml after 48 hrs by XTT assay; format: functional; settings: GDH2346, 48 h; how it was run: as §1
[4] = system: Candida albicans; test: Antimicrobial activity against fluconazole-resistant Candida albicans FH5 at planktonic cell density of 10^8 cells/ml after 48 hrs by XTT assay; format: functional; settings: FH5, 48 h; how it was run: as §1
[5] = system: Candida albicans; test: Antimicrobial activity against Candida albicans SC5314 dissociated biofilms grown on silicone-elastomer coated latex surface at cell density of 10^3 cells/ml at 0.25 to 8 ug/ml by XTT assay; format: functional, organism-based
How it was run: (§2)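 1-cm discs of denture acrylic, PVC catheter or silicone elastomer-coated latex catheter, ethylene-oxide sterilised. Seeded with 1 ml of 1 x 10^6 cells/ml, adhesion 90 min at 37°C, washed, grown 48 h at 37°C in RPMI. Biofilm scraped off, set to 1 x 10^3 or 1 x 10^8 cells/ml, exposed to fluconazole, read by XTT at 490 nm.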

[6] = system: Candida albicans; test: Inhibition of metabolic activity in Candida albicans SC5314 at 32 ug/ml in presence of 2 ug/ml calcineurin pathway inhibitor FK506; format: functional; set-up: scale not given: the % may be the effect or the level left
How it was run: (§3)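 SC5314 fluconazole susceptibility tested with or without FK506. Cell suspension, drug and FK506 volumes set to the final concentrations in 200 µl. Incubation at 37°C for 48 h, then metabolic activity by XTT/menadione at 490 nm.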

[7] = system: Candida albicans; test: Antimicrobial activity against Candida albicans FH1 at planktonic cell density of 10^8 cells/ml after 48 hrs by XTT assay; format: functional; settings: FH1, 48 h; how it was run: as §1
[8] = system: Candida albicans; test: Antimicrobial activity against Candida albicans SC5314 dissociated biofilms grown on polyvinylchloride catheter surface at cell density of 10^8 cells/ml at 0.25 to 8 ug/ml by XTT assay; format: functional, organism-based; how it was run: as §2
[9] = system: Candida albicans; test: Antimicrobial activity against Candida albicans SC5314 intact biofilms after 48 hrs by XTT assay; format: functional; settings: SC5314, 48 h
How it was run: (§4)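 Biofilm seeded at 1 x 10^6 cells/ml in RPMI in polystyrene microtiter wells and grown 48 h at 37°C in a moist chamber. Washed once and drug added to the same well (twofold dilutions, 1,024 to 0.0313 µg/ml) for 48 h at 37°C (caspofungin 24 h). Read-out: XTT/menadione reduction at 490 nm.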

[10] = system: Candida albicans; test: Antimicrobial activity against fluconazole-resistant Candida albicans FH5 dissociated biofilms at cell density of 10^8 cells/ml after 48 hrs by XTT assay; format: functional; settings: FH5, 48 h
How it was run: (§5)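 Polystyrene-well biofilms (48 h, 37°C) washed, then broken up in 100 µl RPMI by scraping and aspiration. Cells used undiluted (about 2 x 10^8 cells/ml equivalent) or adjusted by A600 against a hemacytometer-calibrated yeast standard curve. Drug exposure at 37°C for 48 h (caspofungin 24 h), then XTT/menadione read at 490 nm.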

[11] = system: Candida albicans; test: Antimicrobial activity against Candida albicans FH1 dissociated biofilms at cell density of 10^8 cells/ml after 48 hrs by XTT assay; format: functional; settings: FH1, 48 h; how it was run: as §5
[12] = system: Candida albicans; test: Antimicrobial activity against fluconazole-resistant Candida albicans FH5 at planktonic cell density of 10^3 cells/ml after 48 hrs by XTT assay; format: functional; settings: FH5, 48 h; how it was run: as §1
[13] = system: Candida albicans; test: Antimicrobial activity against Candida albicans FH1 intact biofilms after 48 hrs by XTT assay; format: functional; settings: FH1, 48 h; how it was run: as §4
[14] = system: Candida albicans; test: Antimicrobial activity against Candida albicans FH1 dissociated biofilms at cell density of 10^3 cells/ml after 48 hrs by XTT assay; format: functional; settings: FH1, 48 h; how it was run: as §5
[15] = system: Candida albicans; test: Antimicrobial activity against Candida albicans SC5314 dissociated biofilms at cell density of 10^8 cells/ml after 48 hrs by XTT assay; format: functional; settings: SC5314, 48 h; how it was run: as §5
[16] = system: Candida albicans; test: Antimicrobial activity against Chk1 deficient Candida albicans CHK21 dissociated biofilms at cell density of 10^3 cells/ml after 48 hrs by XTT assay; format: functional; settings: CHK21, 48 h; how it was run: as §5
[17] = system: Candida albicans; test: Antimicrobial activity against Cdr1, Cdr2 and Mdr1 deficient Candida albicans DSY1050 at planktonic cell density of 10^8 cells/ml after 48 hrs by XTT assay; format: functional; settings: DSY1050, 48 h; how it was run: as §1
[18] = system: Candida albicans; test: Antimicrobial activity against Chk1 deficient Candida albicans CHK21 at planktonic cell density of 10^3 cells/ml after 48 hrs by XTT assay; format: functional; settings: CHK21, 48 h; how it was run: as §1
[19] = system: Candida albicans; test: Antimicrobial activity against Candida albicans SC5314 dissociated biofilms grown on polyvinylchloride catheter surface at cell density of 10^3 cells/ml at 0.25 to 8 ug/ml by XTT assay; format: functional, organism-based; how it was run: as §2
[20] = system: Candida albicans; test: Antimicrobial activity against Candida albicans GDH2346 at planktonic cell density of 10^8 cells/ml after 48 hrs by XTT assay; format: functional; settings: GDH2346, 48 h; how it was run: as §1
[21] = system: Candida albicans; test: Antimicrobial activity against Chk1 deficient Candida albicans CHK21 at planktonic cell density of 10^8 cells/ml after 48 hrs by XTT assay; format: functional; settings: CHK21, 48 h; how it was run: as §1
[22] = system: Candida albicans; test: Antimicrobial activity against Candida albicans GDH2346 dissociated biofilms at cell density of 10^3 cells/ml after 48 hrs by XTT assay; format: functional; settings: GDH2346, 48 h; how it was run: as §5
[23] = system: Candida albicans; test: Antimicrobial activity against Candida albicans SC5314 at planktonic cell density of 10^8 cells/ml after 48 hrs by XTT assay; format: functional; settings: SC5314, 48 h; how it was run: as §1
[24] = system: Candida albicans; test: Antimicrobial activity against Candida albicans planktonic forms; format: functional
How it was run: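 Yeast grown in YNB/50 mM glucose at room temperature to about 2 x 10^8 cells/ml, washed, and resuspended in MOPS-buffered RPMI 1640. Tested at 2 x 10^3 cells/ml (standard) or at densities from 1 x 10^3 to 1 x 10^8 cells/ml. Incubated with twofold drug dilutions at 37°C for 48 h (caspofungin 24 h). XTT-menadione read-out at 490 nm.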

[25] = system: Candida albicans; test: Antimicrobial activity against Candida albicans SC5314 dissociated biofilms grown on polymethylmethacrylate surface at cell density of 10^3 cells/ml at 0.25 to 8 ug/ml by XTT assay; format: functional, organism-based; how it was run: as §2
[26] = system: Candida albicans; test: Antimicrobial activity against Candida albicans SC5314 dissociated biofilms grown on polymethylmethacrylate surface at cell density of 10^8 cells/ml at 0.25 to 8 ug/ml by XTT assay; format: functional, organism-based; how it was run: as §2
[27] = system: Candida albicans; test: Antimicrobial activity against fluconazole-resistant Candida albicans FH5 dissociated biofilms at cell density of 10^3 cells/ml after 48 hrs by XTT assay; format: functional; settings: FH5, 48 h; how it was run: as §5
[28] = system: Candida albicans; test: Inhibition of metabolic activity in Candida albicans SC5314 at 32 ug/ml; format: functional; set-up: scale not given: the % may be the effect or the level left; how it was run: as §3

For `OC(Cn1cncn1)(Cn1cncn1)c1ccc(F)cc1F` [FLUCONAZOLE], the MIC80 [1] was 4 µg/mL (≈ 13.1 µM), the MIC [2] was > 1020 µg/mL and the MIC80 [3] was 2 µg/mL (≈ 6.53 µM). For the same compound, the MIC80 [4] was > 512 µg/mL, the Activity [5] was “Active” and the Activity [6] was 17%. The MIC80 [7] was > 512 µg/mL, the Activity [8] was “inactive” and the MIC80 [9] was > 512 µg/mL. The MIC80 [10] was > 512 µg/mL, the MIC80 [11] was > 512 µg/mL and the MIC80 [12] was 64 µg/mL (≈ 209 µM). For the same compound, the MIC80 [13] was > 512 µg/mL, the MIC80 [14] was 2 µg/mL (≈ 6.53 µM) and the MIC80 [15] was > 256 µg/mL. The MIC80 [16] was 0.125 µg/mL (≈ 0.408 µM), the MIC80 [17] was > 64 µg/mL and the MIC80 [18] was 0.125 µg/mL (≈ 0.408 µM). For the same compound, the Activity [19] was “Active”, the MIC80 [20] was > 512 µg/mL and the MIC80 [21] was > 64 µg/mL. For the same compound, the MIC80 [22] was 0.25 µg/mL (≈ 0.816 µM), the MIC80 [23] was > 256 µg/mL and the MIC [24] was 2 µg/mL (≈ 6.53 µM). For the same compound, the Activity [25] was “Active”, the Activity [26] was “inactive” and the MIC80 [27] was 64 µg/mL (≈ 209 µM). The Activity [28] was 15%.
